ChEMBL document CHEMBL4619811, “Systematic Investigation of the Permeability of Androgen Receptor PROTACs” (ACS Med Chem Lett, 2020)
The source made the active and inactive calls. The rule behind the calls is not given here.

Tests used:
[1] = Apparent permeability from apical to basolateral side in human Caco2 cells at 10 uM incubated for 120 mins; type: ADME, cell-based; conditions: Caco-2
Procedure, shortened: (§1)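 Polarized Caco-2 cell monolayer, permeability measured in both directions (apical to basolateral and basolateral to apical), reported as Papp in 10–6 cm s–1. Efflux ratio taken as the ratio of the directional permeabilities. Compound recovery also determined.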

[2] = target: T1, von Hippel-Lindau disease tumor suppressor/Androgen receptor (Homo sapiens, UniProt P10275+P40337); assay: Protac activity at VHL/androgen receptor in human LNCaP cells assessed as induction of androgen receptor protein degradation incubated for 6 hrs by Western blot analysis; type: cell-based
Procedure, shortened: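 Androgen-dependent LNCaP prostate adenocarcinoma cells treated across a concentration range, then AR protein levels normalized and plotted against concentration. DCMAX is the percentage of AR cleared; DC50 is the concentration giving half of DCMAX. At least 5 independent experiments, each in triplicate. Significance by ANOVA with Dunnett's test.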

[3] = Efflux ratio of apparent permeability across basolateral to apical membrane over apical to basolateral membrane in human Caco2 cells at 10 uM incubated for 120 mins; type: ADME, cell-based; conditions: Caco-2; procedure, shortened: as §1
[4] = Apparent permeability from basolateral to apical side in human Caco2 cells at 10 uM incubated for 120 mins; type: ADME, cell-based; conditions: Caco-2; procedure, shortened: as §1
[5] = Apparent permeability in pH 7.4 ammonium acetate buffer incubated for 5 hrs by PAMPA; type: ADME
Procedure, shortened: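 Passive permeability by PAMPA, reported as Papp in 10–6 cm s–1. Values under the limit of quantification were flagged as BLQ. Compound recovery in the assay was also determined.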

Albumin = Albumin (Homo sapiens, UniProt P02768); assay: Binding affinity to HSA assessed as free fraction by HPLC analysis; type: ADME; conditions: isolated protein
[6] = Chromatographic hydrophobicity index, log D of the compound at pH 7.4 by HPLC analysis; type: physicochemical; conditions: buffer
[7] = target: T1, von Hippel-Lindau disease tumor suppressor/Androgen receptor; assay: Protac activity at VHL/androgen receptor in human LNCaP cells assessed as induction of androgen receptor protein degradation incubated for 6 hrs by Western blot analysis relative to control; type: cell-based
Procedure, shortened: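 LNCaP cells (androgen-dependent human prostate adenocarcinoma) were exposed to a concentration series of PROTAC. AR protein levels were normalized and plotted against PROTAC concentration. DCMAX is the percentage of AR cleared, and DC50 is the concentration clearing half of DCMAX. Data come from at least 5 independent experiments run in triplicate, with ANOVA (Dunnett's) for significance.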
Target sequence in this assay (P10275 whole entry, looked up): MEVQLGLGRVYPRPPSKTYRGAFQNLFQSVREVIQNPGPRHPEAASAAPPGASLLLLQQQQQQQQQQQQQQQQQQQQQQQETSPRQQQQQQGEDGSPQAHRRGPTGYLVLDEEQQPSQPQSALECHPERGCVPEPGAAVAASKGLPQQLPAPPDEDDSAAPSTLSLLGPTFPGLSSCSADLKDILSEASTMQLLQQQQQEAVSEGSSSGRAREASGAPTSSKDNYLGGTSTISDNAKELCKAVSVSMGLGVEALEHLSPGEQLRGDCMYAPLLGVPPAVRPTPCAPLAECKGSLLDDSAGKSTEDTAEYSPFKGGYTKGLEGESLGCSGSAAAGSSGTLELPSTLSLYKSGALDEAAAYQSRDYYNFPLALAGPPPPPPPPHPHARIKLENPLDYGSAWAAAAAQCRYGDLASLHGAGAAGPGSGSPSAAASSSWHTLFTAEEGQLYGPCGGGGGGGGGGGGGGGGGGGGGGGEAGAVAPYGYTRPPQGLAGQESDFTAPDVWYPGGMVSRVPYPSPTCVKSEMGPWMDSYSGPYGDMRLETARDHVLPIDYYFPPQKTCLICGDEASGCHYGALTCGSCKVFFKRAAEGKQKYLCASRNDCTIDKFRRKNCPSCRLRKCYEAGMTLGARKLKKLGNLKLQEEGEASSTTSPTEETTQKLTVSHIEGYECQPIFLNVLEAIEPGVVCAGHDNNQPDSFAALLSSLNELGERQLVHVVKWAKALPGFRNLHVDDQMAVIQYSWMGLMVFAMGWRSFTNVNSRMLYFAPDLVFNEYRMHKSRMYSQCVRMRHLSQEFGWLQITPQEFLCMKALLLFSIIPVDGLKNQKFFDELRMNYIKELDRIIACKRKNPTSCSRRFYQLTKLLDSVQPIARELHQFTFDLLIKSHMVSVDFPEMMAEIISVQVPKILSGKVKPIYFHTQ
Target sequence in this assay (P40337 whole entry, looked up): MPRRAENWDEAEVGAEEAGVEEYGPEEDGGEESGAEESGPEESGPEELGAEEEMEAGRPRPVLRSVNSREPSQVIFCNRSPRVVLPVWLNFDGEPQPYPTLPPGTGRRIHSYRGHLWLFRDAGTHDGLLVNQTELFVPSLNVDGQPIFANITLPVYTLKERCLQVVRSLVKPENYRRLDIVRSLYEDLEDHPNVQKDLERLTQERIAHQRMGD

[8] = target: T1, von Hippel-Lindau disease tumor suppressor/Androgen receptor; assay: Protac activity at VHL/androgen receptor in human LNCaP cells assessed as induction of androgen receptor protein degradation at 1 uM incubated for 6 hrs by Western blot analysis relative to control; type: cell-based
Target sequence in this assay (P10275 whole entry, looked up): as the sequence (P10275 whole entry, looked up) above
Target sequence in this assay (P40337 whole entry, looked up): as the sequence (P40337 whole entry, looked up) above

Sequence of Albumin (P02768 whole entry): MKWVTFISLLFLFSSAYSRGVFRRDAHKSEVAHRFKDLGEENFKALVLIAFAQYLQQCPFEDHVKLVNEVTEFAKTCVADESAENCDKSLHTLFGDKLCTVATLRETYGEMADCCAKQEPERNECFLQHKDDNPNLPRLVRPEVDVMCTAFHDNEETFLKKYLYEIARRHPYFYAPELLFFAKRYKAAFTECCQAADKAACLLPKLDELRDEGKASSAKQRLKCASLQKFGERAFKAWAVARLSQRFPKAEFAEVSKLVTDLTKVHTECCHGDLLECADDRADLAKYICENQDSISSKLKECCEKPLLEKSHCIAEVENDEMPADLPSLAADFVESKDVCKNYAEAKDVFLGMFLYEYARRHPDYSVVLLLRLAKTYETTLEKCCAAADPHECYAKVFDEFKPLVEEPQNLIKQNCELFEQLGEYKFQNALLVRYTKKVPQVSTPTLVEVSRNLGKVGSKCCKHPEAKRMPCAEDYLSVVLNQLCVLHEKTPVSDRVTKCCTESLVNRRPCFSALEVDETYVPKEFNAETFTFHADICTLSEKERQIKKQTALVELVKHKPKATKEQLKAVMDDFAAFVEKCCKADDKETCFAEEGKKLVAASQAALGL

| SMILES | Papp A→B at 2 h, 10 µM [1] | efflux ratio at 2 h, 10 µM [3] | Papp B→A at 2 h, 10 µM [4] | Papp at 5 h [5] | Activity (Albumin) | CHI [6] | further results |
| --- | --- | --- | --- | --- | --- | --- | --- |
| CC1(C)C(=O)N(c2ccc(C#N)c(C(F)(F)F)c2)C(=S)N1c1ccc(OCCOCCOCCOCCOc2cccc3c2C(=O)N(C2CCC(=O)NC2=O)C3=O)cc1 (stereo not drawn) | 1.7 ×10⁻⁶ cm/s | 8.4 | 14.1 ×10⁻⁶ cm/s | < 1 ×10⁻⁶ cm/s |  |  | Activity [2]: inactive |
| CN1C(=O)N(c2ccc(C#N)c(C(F)(F)F)c2)C(=O)C1(C)c1ccc(O)cc1 (stereo not drawn) |  |  |  | 8.3 ×10⁻⁶ cm/s | > 5% | 4.4 |  |
| Cc1ncsc1-c1ccc(CNC(=O)[C@@H]2C[C@@H](O)CN2C(=O)[C@@H](NC(=O)COCC(F)(F)COc2ccc(-c3ccc(N4C(=S)N(c5ccc(C#N)c(C(F)(F)F)c5)C(=O)C4(C)C)cc3)cc2)C(C)(C)C)cc1 |  |  |  | < 1 ×10⁻⁶ cm/s | 6% | 6.1 |  |
| Cc1ncsc1-c1ccc(CNC(=O)[C@@H]2C[C@@H](O)CN2C(=O)[C@@H](NC(=O)CCOCCOCCOc2ccc(C(=O)N[C@H]3C(C)(C)[C@H](Oc4ccc(C#N)c(C(F)(F)F)c4)C3(C)C)cc2)C(C)(C)C)cc1 |  |  |  | < 1 ×10⁻⁶ cm/s | 8% | 5.8 |  |
| Cc1ncsc1-c1ccc(CNC(=O)[C@@H]2C[C@@H](O)CN2C(=O)[C@@H](NC(=O)CCOCCOCCOCCOc2ccc(N3C(=S)N(c4ccc(C#N)c(C(F)(F)F)c4)C(=O)C3(C)C)cc2)C(C)(C)C)cc1 | < 0.69 ×10⁻⁶ cm/s | > 12 | 2.6 ×10⁻⁶ cm/s | < 1 ×10⁻⁶ cm/s | 11% | 5.1 |  |
| Cc1ncsc1-c1ccc(CNC(=O)[C@@H]2C[C@@H](O)CN2C(=O)[C@@H](NC(=O)COCCCOCCCCCOc2ccc(N3C(=S)N(c4ccc(C#N)c(C(F)(F)F)c4)C(=O)C3(C)C)cc2)C(C)(C)C)cc1 | 0.35 ×10⁻⁶ cm/s | 0.7 | 0.24 ×10⁻⁶ cm/s | < 1 ×10⁻⁶ cm/s | 9% | 6.3 |  |
| CC1(C)C(=O)N(c2ccc(C#N)c(C(F)(F)F)c2)C(=S)N1c1ccc(O)cc1 |  |  |  | 4.6 ×10⁻⁶ cm/s | > 5% | 5 |  |
| CC1(C)C(=O)N(c2ccc(C#N)c(C(F)(F)F)c2)C(=S)N1c1ccc(OCCOCCOCCOCCOc2cccc3c2CN([C@H]2CCC(=O)NC2=O)C3=O)cc1 |  |  |  |  |  |  | %max [7]: 33%; DC50 [2]: 10 nM |
| CC1(C)C(=O)N(c2ccc(C#N)c(C(F)(F)F)c2)C(=S)N1c1ccc(OCCOCCOCCOCCOC23CC4CC(CC(C4)C2)C3)cc1 | 0.15 ×10⁻⁶ cm/s | 1.5 | 0.22 ×10⁻⁶ cm/s | < 1 ×10⁻⁶ cm/s |  |  |  |
| OC12CC3CC(CC(C3)C1)C2 |  |  |  |  | > 5% | 7.9 | Activity [8]: 18% |
| O=C1CC[C@H](N2Cc3c(O)cccc3C2=O)C(=O)N1 |  |  |  |  | > 5% | 0.2 |  |
| Cc1ncsc1-c1ccc(CNC(=O)[C@@H]2C[C@@H](O)CN2C(=O)[C@@H](NC(=O)COCCCOc2ccc(-c3ccc(N4C(=S)N(c5ccc(C#N)c(C(F)(F)F)c5)C(=O)C4(C)C)cc3)cc2)C(C)(C)C)cc1 |  |  |  | < 1 ×10⁻⁶ cm/s | 7% | 6.2 |  |
| Cc1ncsc1-c1ccc(CNC(=O)[C@@H]2C[C@@H](O)CN2C(=O)[C@@H](NC(=O)COCCCOCCCCOc2ccc(N3C(=S)N(c4ccc(C#N)c(C(F)(F)F)c4)C(=O)C3(C)C)cc2)C(C)(C)C)cc1 | < 27 ×10⁻⁶ cm/s | > 0.5 | 1.4 ×10⁻⁶ cm/s | < 1 ×10⁻⁶ cm/s | 10% | 6 |  |
| N#Cc1ccc(N2CCC[C@@H]2C(O)CO)cc1C(F)(F)F (stereo partly drawn) |  |  |  | 13.3 ×10⁻⁶ cm/s | > 5% |  |  |
| CC(O)(COc1ccc(OCCOCCOCCOCCOc2cccc3c2C(=O)N(C2CCC(=O)NC2=O)C3=O)cc1)C(=O)Nc1ccc(C#N)c(C(F)(F)F)c1 (stereo not drawn) |  |  |  | 0.3 ×10⁻⁶ cm/s |  |  |  |
| N#Cc1ccc(N2CCC[C@@H]2C(O)COCCOCCOCCOCCOC23CC4CC(CC(C4)C2)C3)cc1C(F)(F)F (stereo partly drawn) |  |  |  | 2.3 ×10⁻⁶ cm/s |  |  |  |
| O=C1CCC(N2C(=O)c3cccc(O)c3C2=O)C(=O)N1 (stereo not drawn) |  |  |  | 2 ×10⁻⁶ cm/s | > 5% | 0.4 | Activity [8]: 23% |
| CC(O)(COc1ccc(OCCOCCOCCOCCOc2cccc3c2CN([C@H]2CCC(=O)NC2=O)C3=O)cc1)C(=O)Nc1ccc(C#N)c(C(F)(F)F)c1 (stereo partly drawn) |  |  |  | 0.4 ×10⁻⁶ cm/s |  |  |  |
| Cc1ncsc1-c1ccc(CNC(=O)[C@@H]2C[C@@H](O)CN2C(=O)[C@@H](NC(=O)COCC(F)(F)C(F)(F)C(F)(F)COCCCOc2ccc(N3C(=S)N(c4ccc(C#N)c(C(F)(F)F)c4)C(=O)C3(C)C)cc2)C(C)(C)C)cc1 | 0.26 ×10⁻⁶ cm/s | < 3 | < 0.79 ×10⁻⁶ cm/s | < 1 ×10⁻⁶ cm/s | 7% | 6.3 |  |
| Cc1ncsc1-c1ccc(CNC(=O)[C@@H]2C[C@@H](O)CN2C(=O)[C@@H](NC(=O)COCCCOCC(F)(F)C(F)(F)COc2ccc(N3C(=S)N(c4ccc(C#N)c(C(F)(F)F)c4)C(=O)C3(C)C)cc2)C(C)(C)C)cc1 | 0.33 ×10⁻⁶ cm/s | > 3 | 0.33 ×10⁻⁶ cm/s | < 1 ×10⁻⁶ cm/s | 7% | 6.1 |  |
| Cc1ncsc1-c1ccc(CNC(=O)[C@@H]2C[C@@H](O)CN2C(=O)[C@@H](NC(=O)COCCCCCOc2ccc(C(=O)N[C@H]3C(C)(C)[C@H](Oc4ccc(C#N)c(C(F)(F)F)c4)C3(C)C)cc2)C(C)(C)C)cc1 |  |  |  | < 1 ×10⁻⁶ cm/s | 7% | 6.7 |  |
| CC(O)(COc1ccc(O)cc1)C(=O)Nc1ccc(C#N)c(C(F)(F)F)c1 (stereo not drawn) |  |  |  | 1.4 ×10⁻⁶ cm/s | > 5% | 4 | Activity [8]: 23% |
| CN1C(=O)N(c2ccc(C#N)c(C(F)(F)F)c2)C(=O)C1(C)c1ccc(OCCOCCOCCOCCOc2cccc3c2CN([C@H]2CCC(=O)NC2=O)C3=O)cc1 (stereo partly drawn) |  |  |  | 0.3 ×10⁻⁶ cm/s |  |  |  |
